From ChEMBL document CHEMBL1149130, “Synthesis and biological evaluation of novel chloroethylaminoanthraquinones with potent cytotoxic activity against cisplatin-resistant tumor cells” (J Med Chem, 2004)

Key:
A2780 [1] = assay: Growth inhibition against A2780 wild-type ovarian cell lines; assay type: functional, cell-based; conditions: Homo sapiens
Procedure, shortened: (§1)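 Cells in exponential growth (5 × 10⁴ cells/mL) were exposed to compound freshly dissolved in DMSO for 24 h at 37 °C. Drug medium was then replaced with fresh medium, followed by 3 days of growth. Viability was read by sulforhodamine B staining. IC50 is the concentration giving a 50% reduction in SRB colour formation.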

Homo sapiens = organism: Homo sapiens; assay: Resistance factor (IC50 in the resistant cell line/IC50 in the parent cell line); assay type: functional
A2780 [2] = assay: Growth inhibition against A2780 cisplatin resistant wild-type ovarian cell lines; assay type: functional, cell-based; conditions: Homo sapiens; procedure, shortened: as §1
CH1 [3] = assay: Growth inhibition against CH-1 cisplatin resistant wild-type ovarian cell lines; assay type: functional, cell-based, Homo sapiens; procedure, shortened: as §1
CH1 [4] = assay: Growth inhibition against CH-1 wild-type ovarian cell lines; assay type: functional, cell-based; conditions: Homo sapiens; procedure, shortened: as §1
SK-OV-3 [5] = assay: Growth inhibition against SKOV3 wild-type ovarian cell lines; assay type: functional, cell-based; conditions: Homo sapiens; procedure, shortened: as §1
CH1 [6] = assay: Compound was evaluated for growth inhibition against CH1cisR wild-type ovarian cell lines; assay type: functional, cell-based; conditions: Homo sapiens
Procedure, shortened: (§2)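 Cells kept as in earlier work; exponentially growing cultures (5 × 10⁴ cells/mL) given compound freshly dissolved in DMSO, 24 h at 37 °C. Drug medium then replaced with fresh medium, followed by 3 day growth. Viability by sulforhodamine B staining; IC50 taken as concentration giving 50% reduction in SRB colour formation.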

SK-OV-3 [7] = assay: Compound was evaluated for growth inhibition against SKOV3 wild-type ovarian cell lines; assay type: functional, cell-based; conditions: Homo sapiens; procedure, shortened: as §2

With CN(CCO)CCNc1ccc(NCCN(C)CCO)c2c1C(=O)c1ccccc1C2=O the IC50 (A2780 [1]) was 720 nM, the RF (Homo sapiens) was 1.2 and the RF (Homo sapiens; Homo sapiens) was 0.8. The IC50 (A2780 [2]) was 580 nM, the IC50 (CH1 [3]; Homo sapiens, CH1) was 800 nM and the IC50 (CH1 [4]) was 680 nM. The IC50 (SK-OV-3 [5]) was 3300 nM.

CN(CCCl)CCNc1cccc2c1C(=O)c1ccccc1C2=O showed an IC50 (A2780 [1]) of 4600 nM, an RF (Homo sapiens) of 1.2 and an RF (Homo sapiens; Homo sapiens) of 1.7. The IC50 (A2780 [2]) was 8000 nM, the IC50 (CH1 [3]; Homo sapiens, CH1) was 3100 nM and the IC50 (CH1 [4]) was 2500 nM. The IC50 (SK-OV-3 [5]) was 13500 nM.

Work on O=C1c2c(O)ccc(O)c2C(=O)c2c(NCCN(CCCl)CCCl)ccc(NCCN(CCCl)CCCl)c21 yielded an IC50 (A2780 [1]) of 120 nM, an RF (Homo sapiens) of 2 and an RF (Homo sapiens; Homo sapiens) of 1.4. The IC50 (A2780 [2]) was 170 nM, the IC50 (CH1 [3]; Homo sapiens, CH1) was 110 nM and the IC50 (CH1 [4]) was 54 nM. The IC50 (SK-OV-3 [5]) was 1450 nM.

CN(CCO)CCNc1ccc(NCCN(C)CCO)c2c1C(=O)c1c(O)ccc(O)c1C2=O gave an IC50 (A2780 [1]) of 4 nM, an RF (Homo sapiens) of 2.6 and an IC50 (A2780 [2]) of 4 nM. The IC50 (CH1 [3]; Homo sapiens, CH1) was 22 nM, the IC50 (CH1 [4]) was 8 nM and the IC50 (SK-OV-3 [5]) was 11000 nM.

Compound O=C1c2ccccc2C(=O)c2c(NCCN(CCO)CCO)ccc(NCCN(CCO)CCO)c21 has an IC50 (A2780 [1]) of 3300 nM, an RF (Homo sapiens) of 0.8 and an RF (Homo sapiens; Homo sapiens) of 1.1. It also gave an IC50 (A2780 [2]) of 3500 nM, an IC50 (CH1 [6]) of 3300 nM and an IC50 (SK-OV-3 [7]) of 18000 nM. For the same compound, the IC50 (CH1 [4]) was 3900 nM.

With O=C1c2c(O)ccc(O)c2C(=O)c2c(NCCCN(CCCl)CCCl)ccc(NCCCN(CCCl)CCCl)c21 the IC50 (A2780 [1]) was 28 nM, the RF (Homo sapiens; Homo sapiens) was 1.4 and the IC50 (A2780 [2]) was 38 nM. For the same compound, the IC50 (CH1 [3]; Homo sapiens, CH1) was 35 nM, the IC50 (CH1 [4]) was 25 nM and the IC50 (SK-OV-3 [5]) was 185 nM.

CN(C)CCNc1ccc(NCCN(CCO)CCO)c2c1C(=O)c1c(O)ccc(O)c1C2=O gave an IC50 (A2780 [1]) of 13 nM, an RF (Homo sapiens) of 1.6 and an RF (Homo sapiens; Homo sapiens) of 1. It also gave an IC50 (A2780 [2]) of 13 nM, an IC50 (CH1 [3]; Homo sapiens, CH1) of 46 nM and an IC50 (CH1 [4]) of 30 nM. For the same compound, the IC50 (SK-OV-3 [5]) was 260 nM.

With O=C1c2ccccc2C(=O)c2c(NCCCN(CCCl)CCCl)ccc(NCCCN(CCCl)CCCl)c21 the IC50 (A2780 [1]) was 31 nM, the RF (Homo sapiens) was 3.7 and the IC50 (A2780 [2]) was 52 nM. The IC50 (CH1 [3]; Homo sapiens, CH1) was 110 nM, the IC50 (CH1 [4]) was 30 nM and the IC50 (SK-OV-3 [5]) was 190 nM.

In the case of CN(C)CCNc1ccc(NCCN(C)CCO)c2c1C(=O)c1c(O)ccc(O)c1C2=O, the IC50 (A2780 [1]) is reported as 5 nM, the RF (Homo sapiens) is reported as 1.9 and the RF (Homo sapiens; Homo sapiens) is reported as 1. It also gave an IC50 (A2780 [2]) of 5 nM, an IC50 (CH1 [3]; Homo sapiens, CH1) of 45 nM and an IC50 (CH1 [4]) of 24 nM. For the same compound, the IC50 (SK-OV-3 [5]) was 300 nM.

O=C1c2c(O)ccc(O)c2C(=O)c2c(NCCN(CCO)CCO)ccc(NCCN(CCO)CCO)c21 showed an IC50 (A2780 [1]) of 82 nM, an RF (Homo sapiens) of 1.2 and an RF (Homo sapiens; Homo sapiens) of 1.4. For the same compound, the IC50 (A2780 [2]) was 115 nM, the IC50 (CH1 [3]; Homo sapiens, CH1) was 370 nM and the IC50 (CH1 [4]) was 300 nM. It also gave an IC50 (SK-OV-3 [5]) of 1500 nM.

For O=C1c2ccccc2C(=O)c2c(NCCCN(CCCl)CCCl)cccc21, the IC50 (A2780 [1]) was 410 nM, the RF (Homo sapiens) was 2.9 and the RF (Homo sapiens; Homo sapiens) was 1.6. For the same compound, the IC50 (A2780 [2]) was 640 nM, the IC50 (CH1 [3]; Homo sapiens, CH1) was 550 nM and the IC50 (CH1 [4]) was 185 nM. It also gave an IC50 (SK-OV-3 [5]) of 1900 nM.

O=C(O)CCCc1ccc(N(CCCl)CCCl)cc1 [CHLORAMBUCIL] gave an RF (Homo sapiens) of 2.4, an IC50 (A2780 [2]) of 52500 nM and an IC50 (CH1 [3]; Homo sapiens, CH1) of 7900 nM. For the same compound, the IC50 (CH1 [4]) was 3300 nM and the IC50 (SK-OV-3 [5]) was 35000 nM.

O=C1c2ccccc2C(=O)c2c(NCCN(CCCl)CCCl)ccc(NCCN(CCCl)CCCl)c21 showed an IC50 (A2780 [1]) of 51 nM, an RF (Homo sapiens) of 1.2 and an RF (Homo sapiens; Homo sapiens) of 1.9. For the same compound, the IC50 (A2780 [2]) was 96 nM, the IC50 (CH1 [3]; Homo sapiens, CH1) was 92 nM and the IC50 (CH1 [4]) was 78 nM. For the same compound, the IC50 (SK-OV-3 [5]) was 860 nM.

O=C1c2c(O)ccc(O)c2C(=O)c2c(NCCCN(CCO)CCO)ccc(NCCCN(CCO)CCO)c21 showed an IC50 (A2780 [1]) of 680 nM, an RF (Homo sapiens) of 1.3 and an RF (Homo sapiens; Homo sapiens) of 1.1. It also gave an IC50 (A2780 [2]) of 740 nM, an IC50 (CH1 [3]; Homo sapiens, CH1) of 780 nM and an IC50 (CH1 [4]) of 580 nM. It also gave an IC50 (SK-OV-3 [5]) of 2450 nM.

For CN(CCCl)CCNc1ccc(NCCN(C)CCCl)c2c1C(=O)c1c(O)ccc(O)c1C2=O, the IC50 (A2780 [1]) was 9 nM, the RF (Homo sapiens) was 1.9 and the RF (Homo sapiens; Homo sapiens) was 2.7. The IC50 (A2780 [2]) was 24 nM, the IC50 (CH1 [3]; Homo sapiens, CH1) was 14 nM and the IC50 (CH1 [4]) was 7 nM. For the same compound, the IC50 (SK-OV-3 [5]) was 100 nM.

In the case of O=C1c2ccccc2C(=O)c2c(NCCCN(CCO)CCO)ccc(NCCCN(CCO)CCO)c21, the IC50 (A2780 [1]) is reported as 3500 nM, the RF (Homo sapiens) is reported as 1.1 and the RF (Homo sapiens; Homo sapiens) is reported as 1. For the same compound, the IC50 (A2780 [2]) was 3400 nM, the IC50 (CH1 [6]) was 2400 nM and the IC50 (SK-OV-3 [7]) was 6700 nM. It also gave an IC50 (CH1 [4]) of 2200 nM.

With CN(CCO)CCCNc1cccc2c1C(=O)c1ccccc1C2=O the IC50 (A2780 [1]) was 3100 nM, the RF (Homo sapiens) was 1 and the RF (Homo sapiens; Homo sapiens) was 1.1. For the same compound, the IC50 (A2780 [2]) was 3300 nM, the IC50 (CH1 [3]; Homo sapiens, CH1) was 2600 nM and the IC50 (CH1 [4]) was 2600 nM. The IC50 (SK-OV-3 [5]) was 11500 nM.

With CN(CCO)CCNc1cccc2c1C(=O)c1ccccc1C2=O the IC50 (A2780 [1]) was 3400 nM, the RF (Homo sapiens) was 1 and the RF (Homo sapiens; Homo sapiens) was 1.2. For the same compound, the IC50 (A2780 [2]) was 4200 nM, the IC50 (CH1 [3]; Homo sapiens, CH1) was 2800 nM and the IC50 (CH1 [4]) was 2900 nM. The IC50 (SK-OV-3 [5]) was 13000 nM.

Work on CN(CCCl)CCCNc1cccc2c1C(=O)c1ccccc1C2=O yielded an IC50 (A2780 [1]) of 2700 nM, an RF (Homo sapiens) of 0.9 and an RF (Homo sapiens; Homo sapiens) of 1. The IC50 (A2780 [2]) was 2700 nM, the IC50 (CH1 [3]; Homo sapiens, CH1) was 1300 nM and the IC50 (CH1 [4]) was 1440 nM. It also gave an IC50 (SK-OV-3 [5]) of 10800 nM.

Compound CN(C)CCNc1ccc(NCCN(CCCl)CCCl)c2c1C(=O)c1c(O)ccc(O)c1C2=O has an IC50 (A2780 [1]) of 16 nM, an RF (Homo sapiens) of 1 and an RF (Homo sapiens; Homo sapiens) of 1.2. It also gave an IC50 (A2780 [2]) of 19 nM, an IC50 (CH1 [3]; Homo sapiens, CH1) of 19 nM and an IC50 (CH1 [4]) of 18 nM. It also gave an IC50 (SK-OV-3 [5]) of 155 nM.

CISPLATIN showed an IC50 (CH1 [3]; ch1) of 650 nM.

With CN(CCCl)CCNc1ccc(NCCN(C)CCCl)c2c1C(=O)c1ccccc1C2=O the IC50 (A2780 [1]) was 135 nM, the RF (Homo sapiens) was 1.3 and the RF (Homo sapiens; Homo sapiens) was 2.6. For the same compound, the IC50 (A2780 [2]) was 355 nM, the IC50 (CH1 [3]; Homo sapiens, CH1) was 145 nM and the IC50 (CH1 [4]) was 110 nM. It also gave an IC50 (SK-OV-3 [5]) of 770 nM.
